Experimental data pooled from the literature.
Compare with care: the assays were run in different laboratories.
Effect on: cell growth or viability

Compound	cell line	test	conditions	quantity	result
O=C(N/N=C/c1c(O)ccc2ccccc12)c1cc(-c2ccc3ccccc3c2)n[nH]1	WM35	MTS	24 h	IC50	37 µM
COc1ccc(/C=C\c2cc(OC)c(OC)c(OC)c2)cc1O	CCRF-CEM		48 h	CC50	0.036 µM
Oc1ccc(Nc2nc(-c3ccc(Cl)cc3)cs2)cc1	WM35	MTS	48 h	IC50	10.3 µM
COc1ccc(C2=Nn3c(NN=C4C(=O)Nc5ccc(OC)cc54)nnc3SC2)cc1	SNB-75	SRB	10 µM	inhibition	16%
COc1cccc(-c2cn(-c3cc(=O)oc4ccc(Br)cc34)nn2)c1	CCRF-CEM		48 h	CC50	10.3 µM
COc1cc(Nc2nccc(-c3cnn4nc(OC)ccc34)n2)cc(C(F)(F)F)c1	RKO	ATP luminescence		IC50	0.27 µM
COc1ccc(-c2ccc(-c3ccc(C(=N)N)nc3)s2)cc1Cl	SNB-75	SRB		GI50	1.43 µM
CC(C)C[C@H](NC(=O)[C@H](Cc1ccccc1)NC(=O)c1cnccn1)B(O)O	EPLC-272H	ATP luminescence		IC50	0.0086 µM
COc1ccc(-c2ccc(-c3ccc(C(=N)N)nc3)s2)cc1	UACC-257	SRB		GI50	1.8 µM
